High-throughput results from PubChem BioAssay.
ARNT-TACC3 inh = ARNT/TACC3 interaction disruption. AlphaScreen His-ARNT PAS-B/GST-TACC3 binding, luminescence; TACC3 fragment carries E629A point mutation. 390,000 compounds, 0.66% hits. inhibition, % at 9.99 µM. Q9Y6A5;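 active = mean inhibition of replicates at least 50% and at least half of replicates each reaching 50%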;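 note: 0% = complete ARNT plus TACC3 wells and 100% = ARNT alone without TACC3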
CAL PDZ FP-1 = CAL PDZ (human) peptide binding inhibition | purified CAL PDZ, TMR-peptide fluorescence polarization, 1 h | inhibition, % at 24.9 µM | 300,000 compounds, 0.92% hits | AID 602252;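 active = mean inhibition of at least 30% with at least half of replicates also reaching 30%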;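 note: 0% = DMSO neutral control and 100% = excess unlabeled competitor peptide PRC23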
CAL PDZ FP-2 = blocks peptide binding to human CAL PDZ domain; purified CAL PDZ, TMR-peptide fluorescence polarization, 1 h; 330,000 compounds, 0.02% hits; inhibition, % at 20 µM; AID 504414; Q9HD26;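 active = highest replicate inhibition of at least 40%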;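 note: plate controls were DMSO neutral control wells for no effect and unlabeled competitor peptide control wells for full effect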
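Assay system – tagged CAL PDZ protein CerCALP, purified · Timing – 1 h at RT · Compound – single point, 20 µM · Measured by – fluorescence polarization from S- and P-plane intensities, G-factor corrected · Evaluation – inhibition from polarization loss · Probe or stimulus – TMR reporter peptide T*-PRC34 · Buffer or medium – pH 7.4 phosphate-saline buffer, reducing agent, detergent, IgG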
Starred values were filed as active, the others as inactive; / = no result shown. In the library only some 1.2% were active in any assay of this set; here they are far more common.

SMILES	ARNT-TACC3 inh	CAL PDZ FP-1	CAL PDZ FP-2
CCCC(=O)Nc1ccc2c(c1)OC[C@@H](C)N(Cc1cccc(F)c1)C[C@@H](C)[C@H](OC)CN(C)C2=O	6	/	/
C[C@@H]1CCCCO[C@@H](CN(C)C(=O)Nc2ccccc2)[C@H](C)CN([C@H](C)CO)C(=O)c2cc(NC(=O)CCCN(C)C)ccc2O1	-2	/	/
O=C(COC(=O)c1cc(-c2cccs2)nc2ccccc12)NC1CCS(=O)(=O)C1 (stereo not drawn)	49*	-8	0
C[C@H](CO)N1C[C@H](C)[C@H](CN(C)S(=O)(=O)c2ccccc2)Oc2ncc(Br)cc2C1=O	-7	/	/
C[C@H]1CCCCO[C@H](CN(C)C(=O)c2ccncc2)[C@@H](C)CN([C@@H](C)CO)C(=O)c2cc(NC(=O)c3ccccc3)ccc2O1	-6	/	/
O=C(O)CCN1C(=O)/C(=C\c2ccc(-c3nc4ccccc4s3)o2)SC1=S	67*	/	7
OC(c1ccccn1)(c1ccccn1)c1ccccn1	75*	-2	-3
COc1ccc(NC(=O)Nc2ccc3c(c2)[C@H]2C[C@H](CC(=O)NCc4ccncc4)O[C@H](CO)[C@H]2O3)cc1	-3	/	/
Oc1ccccc1/C=N/n1c(-c2ccccc2)n[nH]c1=S	-2	-3	-2
C[C@@H](NC(=O)C[C@H]1CC[C@@H]2[C@H](COC[C@H](O)CN2C)O1)c1ccccc1	1	/	/
CO[C@@H]1CN(C)C(=O)c2ccc(NS(=O)(=O)c3cccc(F)c3)cc2OC[C@@H](C)N(C(=O)Cc2cccnc2)C[C@H]1C	-1	/	/
C=CC[C@@]1(C(=O)N2CCCCC2)N=C(c2ccc(OCCCO)cc2)O[C@@H]1c1ccccc1	18	/	/
Cc1noc(C)c1S(=O)(=O)Nc1ccc2c(c1)C(=O)N([C@@H](C)CO)C[C@@H](C)[C@H](CN(C)CC1CCCCC1)O2	-3	/	/
COc1cccc(/C=N/NC(=S)Nc2cccc(S(=O)(=O)N(C)C)c2)c1	13	-2	-2
C[C@@H]1CCCCO[C@H](CN(C)C(=O)NC2CCCCC2)[C@@H](C)CN([C@H](C)CO)C(=O)c2cc(NC(=O)Nc3ccc4c(c3)OCO4)ccc2O1	-5	/	/
CNC(=O)CN1C(=O)c2cccc3cccc1c23	-4	-1	/
Cc1ccc(NC(=O)c2cc(NC(=O)c3ccccc3C(=O)O)ccc2N2CCCCC2)cc1	2	51*	-3
CC(C)(C)N(Cc1nc(-c2ccccc2)no1)C(=O)c1ccc2c(c1)OCO2	-2	65*	-1
CC(=O)c1cccc(NC(=O)C(C)OC(=O)CCn2c(C)csc2=O)c1 (stereo not drawn)	/	62*	0
CCOC(=O)c1[nH]ncc1CN1CCN(Cc2ccccc2)C(CCO)C1 (stereo not drawn)	10	30*	-1
O=C(Nc1nc2ccccc2[nH]1)c1cc2ccccc2o1	14	46*	25
O=C(O)c1ccccc1N=Nc1c(O)[nH]c2ccc([N+](=O)[O-])cc12	47*	-1	2
Cc1noc(C)c1NC(=O)N(C)C[C@H]1Oc2ccc(NC(=O)Cc3cn(C)c4ccccc34)cc2CC(=O)N([C@@H](C)CO)C[C@@H]1C	-4	/	/
CCOc1ccccc1Nc1nc(N)nc(CSc2nncn2C)n1	6	1	0
S=c1[nH]nc(-c2ccc3ccccc3n2)n1-c1ccc(Cl)cc1	/	-2	0
SMILES	ARNT-TACC3 inh	CAL PDZ FP-1	CAL PDZ FP-2
C[C@H](CO)N1C[C@H](C)[C@@H](CN(C)S(=O)(=O)c2cccs2)Oc2c(NC(=O)Nc3ccc(F)cc3)cccc2C1=O	-1	/	/
Cc1c(C(=O)N2CCCCC2)c(S(=O)(=O)NCc2ccccc2Cl)c(C)n1C	-1	38*	-2
O=C(NC[C@@H]1[C@H](c2ccccc2)[C@@H](CO)N1C(=O)Cc1ccncc1)C1CCC1	-4	/	/
O=c1c2ccccc2nc(SCc2ccccc2F)n1C1CCCC1	47*	10	-1
CCC(=O)Nc1ccc2c(c1)C(=O)N(C)C[C@@H](OC)[C@H](C)CN(CCc1ccccc1)[C@H](C)CO2	3	/	/
Cc1cccc(OCCCn2c(CO)nc3ccccc32)c1	-3	89*	/
CNC[C@@H]1Oc2ccc(NC(=O)c3ccncc3)cc2C(=O)N([C@H](C)CO)C[C@@H]1C	6	/	/
O=C(C[C@@H]1C[C@@H]2c3cc(NS(=O)(=O)c4ccccc4)ccc3O[C@@H]2[C@@H](CO)O1)NCC1CC1	0	/	/
COc1ccc(C2CC(=O)Oc3c(C(CCN4CCCC(C)C4)c4ccc(N(C)C)cc4)c(OC)cc(OC)c32)cc1 (stereo not drawn)	20	-3	-1
C[C@H](CO)N1C[C@H](C)[C@@H](CN(C)C)OCCCC[C@H](C)Oc2ccc(NC(=O)NC3CCCCC3)cc2C1=O	-4	/	/
O=C(N/N=C/c1c[nH]c2ccccc12)c1ccncc1	-1	4	0
Oc1ccc(/C=N/NC(=S)NCCN2CCOCC2)c(O)c1	60*	/	0
COCc1c(C(=O)N/N=C/c2c[nH]c3ccccc23)nnn1-c1nonc1N	-9	0	-2
CC(=O)c1cccc(NC(=O)N2CCCCCC2)c1	-2	-1	-2
Cc1noc(C)c1S(=O)(=O)N(C)C[C@@H]1Oc2ccc(NC(=O)C3CC3)cc2CC(=O)N([C@@H](C)CO)C[C@H]1C	15	/	/
